TAAR1 antag: human TAAR1 antagonism | 360,000 tested, 1.5% active | CHO RD-HGA16 TAAR1, Fluo-8 calcium fluorescence, antagonist | inhibition, % at 3 µM | AID 624466;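 active means inhibition above a per-plate cutoff, the mean inhibition of test compounds on that plate plus 3 SD, cut at about 49% in these data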;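 further: 0% = DMSO plus EC80 beta-PEA response and 100% = DMSO alone without agonist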
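Material: CHO RD-HGA16 cells bearing hTAAR1; compound dosing: one-point dosing, 3 µM nominal final; schedule: dye loading 75 min at 37 °C, then 30 min room temperature; measured by: calcium fluorescence with Fluo-8; control set: vehicle and agonist controls; replication: n of 1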
OXTR potentiate: potentiates the human oxytocin receptor response | P30559 | 320,000 tested, 0.061% active | AID 2445 | activation, % at 3 µM | CHO-OTR cells, Fluo-8 calcium fluorescence, potentiator mode; 0% = oxytocin EC15, 100% = EC100;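 active means activation above that plate's cutoff, the mean activation of tested compounds plus 3 SD, cut at about 6.6% in these data, passing the limit was not always enough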;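 further: 100% uses oxytocin at 75 nM as the full agonist control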
Target sequence (P30559 whole entry, looked up): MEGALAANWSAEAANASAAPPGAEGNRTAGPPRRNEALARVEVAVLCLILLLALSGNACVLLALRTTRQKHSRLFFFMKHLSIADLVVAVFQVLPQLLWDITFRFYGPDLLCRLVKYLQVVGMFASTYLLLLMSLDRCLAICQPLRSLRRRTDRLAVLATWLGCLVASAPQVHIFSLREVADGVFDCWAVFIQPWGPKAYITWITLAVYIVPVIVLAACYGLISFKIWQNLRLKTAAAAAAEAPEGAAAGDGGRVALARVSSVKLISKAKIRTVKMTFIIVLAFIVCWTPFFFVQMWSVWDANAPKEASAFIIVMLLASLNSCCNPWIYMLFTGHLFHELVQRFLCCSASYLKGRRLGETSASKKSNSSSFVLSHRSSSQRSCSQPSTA
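Replication – single well per compound, singlicate · Assay system – CHO cell line stably expressing human OTR · Timing – 6 min pre-incubation, 100 s read · Measure – normalized max/min fluorescence ratio, % activation · Doses – 3.0 µM, one dose · Detection – Fluo-8 calcium dye fluorescence · Probe or stimulus – oxytocin near EC15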
V1aR counter: V1a receptor agonism, counter-screen for OXTR agonists; CHO-V1R cells, Fluo-8 calcium fluorescence, agonist mode; 0% DMSO, 100% 3 nM vasopressin; activation, % at 3 µM; 320,000 tested, 0.25% active;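 active means activation above the mean activation of all tested compounds plus 3 SD, per screening run, cut at about 20% in these data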;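 further: signal is peak over basal fluorescence ratio across a 100 second FLIPR read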
TAAR1 ag: human TAAR1 agonism; Q96RJ0; CHO RD-HGA16 TAAR1, Fluo-8 calcium fluorescence; vehicle wells 0%, saturating PEA agonist 100%; activation, % at 3 µM; 360,000 tested, 0.99% active;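 active means activation above the mean activation of all test compounds in the run plus 3 SD, cut at about 38% in these data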
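Test system: RD-HGA16 (CHO) cells co-expressing Gα16 and hTAAR1; dosing: one-point dosing at 3 µM (nominal); timing: 17-24 h seeding, 75 min 37 °C dye, 30 min RT; signal: kinetic Fluo-8 calcium fluorescence; read-out basis: % activation relative to PEA EC100 response; controls: DMSO and PEA EC100; replicates: n 1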
OXTR agonist: agonists of human oxytocin receptor; CHO-OTR cells, Fluo-8 calcium fluorescence; normalized: DMSO 0%, oxytocin 100%; 320,000 tested, 0.32% active; P30559; AID 2435; activation, % at 3 µM;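 active means activation above the mean of all tested compounds plus 3 SD, cutoff set per screening run, cut at about 20% in these data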;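 further: peak over basal fluorescence ratio from a 100 s FLIPR kinetic read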
OXTR ag confirm: human OXTR agonism, confirmation | shares compounds with OXTR agonist | CHO-OTR cells, Fluo-8 calcium fluorescence, agonist | activation, % at 3 µM | 390 tested, 20% active | AID 434963;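 active means mean activation above about 20% derived from the earlier single-dose screen, limit read from the data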;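 further: peak over minimum fluorescence ratio per well during a 100 second FLIPR read; 0% = DMSO alone and 100% = oxytocin high control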
V1aR counter 3x: counter-screen for oxytocin receptor agonists: V1a receptor agonists. shares compounds with OXTR agonist. CHO-V1R cells, Fluo-8 calcium fluorescence, agonist. activation, % at 3 µM. 390 tested, 10% active;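 active means mean activation over triplicate exceeds the hit threshold set in the earlier primary screen, cut at about 20% in these data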;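 further: peak over basal fluorescence ratio within a 100 second read; 0% = DMSO alone and 100% = 3 nM vasopressin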
TAAR1 ag confirm: human TAAR1 agonism, confirmed; shares compounds with TAAR1 ag; CHO RD-HGA16 TAAR1, Fluo-8 calcium fluorescence; scaled: DMSO 0%, maximal phenethylamine 100%; activation, % at 3 µM; 2,400 tested, 82% active;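 active means activation above a cutoff set at the run's mean compound activation plus 3 SD, cut at about 39% in these data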
Ga16 ag counter: nonselective agonist in parental cells, TAAR1 agonist counter-screen; 2,400 tested, 50% active; activation, % at 3 µM; CHO-Ga16 parental, Fluo-8 calcium fluorescence; normalized to maximal ATP response, DMSO zero; AID 651787; shares compounds with TAAR1 ag;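 active means activation above the run cutoff, the mean activation over all tested wells plus 3 SD, cut at about 12% in these data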;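 further: 0% = DMSO wells and 100% = maximal ATP response on the peak over basal ratio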
TAAR1 desens: human TAAR1 agonist that also desensitizes the receptor; shares compounds with TAAR1 ag; CHO RD-HGA16 hTAAR1, Fluo-8 calcium, beta-PEA response inhibition; inhibition, % at 3 µM; 2,400 tested, 46% active; AID 651951;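 active means inhibition above the run cutoff, the mean inhibition of all test compounds plus 3 SD, cut at about 49% in these data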;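 further: beta-PEA stimulus applied at its EC80; loss of beta-PEA calcium signal after compound pretreatment read as receptor desensitization; 0% = DMSO with beta-PEA at EC80 and 100% = DMSO alone without agonist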
Ga16 nonsel ant: nonselective Ga16 antagonist in TAAR1 agonist counter-screen. shares compounds with TAAR1 ag. inhibition, % at 3 µM. CHO-Ga16 ATP-induced calcium, Fluo-8 fluorescence. 2,400 tested, 39% active;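 active means inhibition above the plate's mean compound inhibition plus 3 SD, computed per plate, cut at about 22% in these data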;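 further: 0% = EC80 ATP with DMSO and 100% = DMSO wells without ATP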
* marks the source's active call; other numbers are inactive results; . = not tested or not shown; ! = not active in a repeat. Sampled rows, rich in hits. Any-hit rate of the full collection: about 2.3%.

SMILES | TAAR1 antag | OXTR potentiate | V1aR counter | TAAR1 ag | OXTR agonist | OXTR ag confirm | V1aR counter 3x | TAAR1 ag confirm | Ga16 ag counter | TAAR1 desens | Ga16 nonsel ant
COc1ccccc1N(C(=O)CCl)c1cn(C(C)=O)c2ccccc12 | -3 | -1 | 0 | 1 | -1 | . | . | . | . | . | .
CCOC(=O)CSc1ccc2ccccc2n1 | -15 | 3 | -1 | 1 | 0 | . | . | . | . | . | .
O=C(NCCCl)c1ccc(OCc2ccccc2)cc1Cl | -3 | -10 | 10 | 48* | 22* | 0 | 0 | 68* | 17* | 56* | 19
O=[N+]([O-])c1cccc(/C=N/Nc2nc(NCc3ccccc3)nc(N3CCOCC3)n2)c1O | 27 | -31 | 17 | 67* | 24* | 19 | 17 | 115* | 112* | 93* | 85*
C1CCC(C(CC2CCCCN2)C2CCCCC2)CC1 (stereo not drawn) | 32 | -4 | 10 | 40* | 21*! | 5 | 3 | 58* | 35* | 24 | 21*
O=C(NNC(=S)NC(=O)c1ccccc1)c1cccc([N+](=O)[O-])c1 | 29 | -13 | 14 | 96* | 29* | 16 | 21* | 84* | 65* | 28 | 20
CN(C)CCCOc1ccc(C(C)(C)c2ccccc2)cc1 | 0 | -13 | 10 | 75* | 20* | 7 | 1 | 45* | 8 | 9 | 12
CS(=O)(=O)Nc1cccc(-c2cc(NC=O)c3ncc(-c4ccc(F)cc4)n3c2)c1 | 33 | . | . | 6 | . | . | . | . | . | . | .
Cc1ccc(NC(=O)CN2C(=O)NC(C)(c3ccc(Cl)cc3)C2=O)cc1 (stereo not drawn) | 21 | -10 | 16 | 41* | 22* | 10 | 10 | . | . | . | .
O=C1NC[C@H](CCCCN2C[C@H](Cc3ccc(O)cc3)N(CCc3ccccc3)C(=O)C2=O)N(Cc2ccccc2)C1=O | -9 | . | . | 2 | . | . | . | . | . | . | .
O=c1oc2cc(O)ccc2cc1-c1nc2c(s1)CCc1ccccc1-2 | 47 | -5 | 14 | 59* | 26* | 160* | 181* | 176* | 164* | 84* | 84*
Cc1ccc(C(C)NC(=O)/C(C#N)=C\c2c(C)[nH]c3ccccc23)cc1 (stereo not drawn) | 44 | -10 | 18 | 63* | 27* | 14 | 9 | 59* | 33* | 48 | 39*
Cc1ccc(-c2cc(C(=O)N3CCN(c4ccc(F)cc4)CC3)c3ccccc3n2)o1 | 46 | -3 | -1 | 19 | -2 | . | . | . | . | . | .
CCCCN1C(=O)C(CC(=O)NCc2cccs2)CC(C(=O)N(C(C)C)C(C)C)=C1C (stereo not drawn) | 8 | . | . | -2 | . | . | . | . | . | . | .
O=[N+]([O-])c1cccc(I)c1 | 16 | . | . | 0 | . | . | . | . | . | . | .
CC(C)c1nc2c(c(=O)c3ccccc3n2C)c(=O)n1CCc1ccccc1 | 23 | -14 | 18 | 76* | 28* | 15 | 13 | 43* | 37* | 28 | 20
CC1(c2ccc(OC(F)F)cc2)NC(=O)N(CC(=O)Nc2ccc(F)cc2)C1=O (stereo not drawn) | 33 | -15 | 15 | 78* | 27* | 19 | 14 | 107* | 47* | 78* | 46*
Oc1ccc(Cl)cc1CNCc1ccc(F)cc1 | 29 | -16 | 9 | 66* | 28* | 28* | 19 | 65* | 30* | 22 | 11
O=C(COc1coc(CN2CCN(c3ccccc3)CC2)cc1=O)Nc1ccc(F)cc1 | -21 | -15 | -1 | 2 | 0 | . | . | . | . | . | .
O=C(N/N=C/c1cccc(Oc2ccccc2)c1)c1cccc(O)c1 | 37 | . | . | 4 | . | . | . | . | . | . | .
Nc1nc(N)c2cc(Sc3ccc4ccccc4c3)ccc2n1 | 15 | -11 | 13 | 63* | 27* | 1 | 1 | 82* | 44* | 57* | 46*
Nc1ccc(C#Cc2ccc3c(=O)c4ccccc4oc3c2)cc1 | 13 | -8 | 1 | 2 | 0 | . | . | . | . | . | .
N#C/C(=C\c1ccc(O)cc1)C(=O)NCc1cccc(Cl)c1 | 38 | -9 | 18 | 63* | 20* | 14 | 10 | 75* | 37* | 36 | 26*
COc1ccc([C@H]2C[C@H](n3cc(COC(=O)c4ccccc4)nn3)[C@@H](O)CN2Cc2cccs2)cc1 | 17 | . | . | 1 | . | . | . | . | . | . | .
